Experimental data from ChEMBL document CHEMBL1629436, “Synthesis and biological evaluation of new camptothecin derivatives obtained by modification of position 20” (Bioorg Med Chem, 2010).
Active and inactive are the calls of the source. The calls are words filed in the database; no cut-off is given here.

Key:
[1] = system: yD1; experiment: Induction apoptosis in mouse yD1 cells assessed as ROS production at 10 uM/L using DCFH-DA by flow cytometry relative to control; assay type: functional, cell-based
How it was run: (§1)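 Transgenic mouse cells exposed to compound at 10 µmol/L. ROS generation was measured by flow cytometry using the probe DCFH-DA.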

[2] = system: yA3; experiment: Cytotoxicity against mouse yA3 cells after 24 to 96 hrs by MTS assay; assay type: functional, cell-based
How it was run: (§2)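 Mouse transgenic lines plated at 10^3 cells/well and left 24 h to attach. Drugs diluted in medium were added for 24 or 96 h. CellTiter 96 AQueous One (MTS) reagent was then added for 1 h at 37 °C, with absorbance read at 490 nm. Each condition was run in quintuplicate, and cytotoxicity was expressed as percent of controls.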

[3] = system: HeLa; experiment: Cytotoxicity against human HeLa cells after 72 hrs by trypan blue assay; assay type: functional, cell-based
How it was run: (§3)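 A-431, HeLa and HL-60 cells at 4×10^4 per well, incubated 24 h. HeLa and A-431 then received fresh medium. Graded compound concentrations were added for a further 72 h at 37 °C, 5% CO2. Viability was counted by Trypan blue exclusion. IC50 is the concentration giving 50% reduction in cell number versus control: ≥3 independent experiments, triplicate samples, mean ± SD.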

[4] = system: Craf/Cmyc; experiment: Cytotoxicity against mouse Craf/Cmyc cells after 24 to 96 hrs by MTS assay; assay type: functional, cell-based; how it was run: as §2
[5] = system: yB8; experiment: Cytotoxicity against mouse yB8 cells after 24 to 96 hrs by MTS assay; assay type: functional, cell-based; how it was run: as §2
[6] = organism: Mus musculus; experiment: Induction apoptosis in mouse betaD5 cells assessed as ROS production at 10 uM/L using DCFH-DA by flow cytometry relative to control; assay type: functional, cell-based; how it was run: as §1
[7] = system: yA7; experiment: Cytotoxicity against mouse yA7 cells after 24 to 96 hrs by MTS assay; assay type: functional, cell-based; how it was run: as §2
[8] = system: A2C12; experiment: Cytotoxicity against mouse A2C12 cells after 24 to 96 hrs by MTS assay; assay type: functional, cell-based; how it was run: as §2
[9] = system: yB8; experiment: Induction apoptosis in mouse yB8 cells assessed as ROS production at 10 uM/L using DCFH-DA by flow cytometry relative to control; assay type: functional, cell-based; how it was run: as §1
[10] = organism: Mus musculus; experiment: Induction apoptosis in mouse betaD10 cells assessed as ROS production at 10 uM/L using DCFH-DA by flow cytometry relative to control; assay type: functional, cell-based; how it was run: as §1
[11] = system: Craf/Cmyc; experiment: Induction apoptosis in mouse Craf/Cmyc cells assessed as ROS production at 10 uM/L using DCFH-DA by flow cytometry relative to control; assay type: functional, cell-based; how it was run: as §1
[12] = organism: Mus musculus; experiment: Cytotoxicity against mouse betaD10 cells after 24 to 96 hrs by MTS assay; assay type: functional, cell-based; how it was run: as §2
[13] = system: yD12; experiment: Cytotoxicity against mouse yD12 cells after 24 to 96 hrs by MTS assay; assay type: functional, cell-based; how it was run: as §2
[14] = molecular target: DNA topoisomerase 2-alpha (Homo sapiens) (UniProt P11388); experiment: Inhibition of human recombinant topoisomerase 2alpha-mediated relaxation of supercoiled pBR322 at up to 100 uM after 60 mins using ethidium bromide staining by agarose gel electrophoresis
Sequence of DNA topoisomerase 2-alpha (Homo sapiens) (P11388 whole entry): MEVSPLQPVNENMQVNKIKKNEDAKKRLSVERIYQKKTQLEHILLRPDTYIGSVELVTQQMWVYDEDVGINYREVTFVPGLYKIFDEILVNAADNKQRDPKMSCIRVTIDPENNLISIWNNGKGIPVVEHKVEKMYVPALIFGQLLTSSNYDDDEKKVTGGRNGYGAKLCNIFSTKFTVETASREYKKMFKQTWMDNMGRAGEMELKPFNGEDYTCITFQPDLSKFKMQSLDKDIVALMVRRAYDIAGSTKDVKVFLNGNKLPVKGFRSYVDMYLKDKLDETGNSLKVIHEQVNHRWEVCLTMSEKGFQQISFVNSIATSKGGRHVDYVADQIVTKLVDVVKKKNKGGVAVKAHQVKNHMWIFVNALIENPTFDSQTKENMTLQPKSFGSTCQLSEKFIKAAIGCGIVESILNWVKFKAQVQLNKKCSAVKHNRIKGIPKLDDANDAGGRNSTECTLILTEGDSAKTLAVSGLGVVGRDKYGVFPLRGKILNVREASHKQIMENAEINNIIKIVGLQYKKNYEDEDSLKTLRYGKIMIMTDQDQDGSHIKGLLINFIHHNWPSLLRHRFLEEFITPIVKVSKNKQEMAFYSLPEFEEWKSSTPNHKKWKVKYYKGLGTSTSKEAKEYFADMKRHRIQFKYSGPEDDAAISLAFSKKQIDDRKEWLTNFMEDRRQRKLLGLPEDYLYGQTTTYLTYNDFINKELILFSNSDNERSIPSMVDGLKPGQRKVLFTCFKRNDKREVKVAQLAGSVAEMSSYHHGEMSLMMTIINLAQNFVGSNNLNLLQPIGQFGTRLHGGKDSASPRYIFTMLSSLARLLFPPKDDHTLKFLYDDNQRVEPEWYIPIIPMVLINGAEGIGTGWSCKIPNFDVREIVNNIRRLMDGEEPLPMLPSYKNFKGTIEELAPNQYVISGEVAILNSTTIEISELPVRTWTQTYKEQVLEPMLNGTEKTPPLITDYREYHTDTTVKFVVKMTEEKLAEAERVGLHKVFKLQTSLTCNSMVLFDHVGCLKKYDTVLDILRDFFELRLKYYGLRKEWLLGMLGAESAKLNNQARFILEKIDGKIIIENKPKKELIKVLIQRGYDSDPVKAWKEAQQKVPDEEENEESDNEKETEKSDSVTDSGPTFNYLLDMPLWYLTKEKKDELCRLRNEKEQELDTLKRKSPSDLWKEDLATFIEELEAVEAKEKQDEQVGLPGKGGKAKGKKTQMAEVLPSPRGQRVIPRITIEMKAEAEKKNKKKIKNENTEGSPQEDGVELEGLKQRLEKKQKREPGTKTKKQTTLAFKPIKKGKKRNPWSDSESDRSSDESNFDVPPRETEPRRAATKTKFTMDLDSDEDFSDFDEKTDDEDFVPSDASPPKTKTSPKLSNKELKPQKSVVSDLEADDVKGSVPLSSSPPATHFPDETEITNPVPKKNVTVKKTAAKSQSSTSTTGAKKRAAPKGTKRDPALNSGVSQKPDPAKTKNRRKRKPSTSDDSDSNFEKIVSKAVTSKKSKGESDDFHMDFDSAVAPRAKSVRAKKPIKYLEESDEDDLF
How it was run: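 Supercoiled pBR322 (0.25 µg) with 1 U human recombinant topoisomerase IIα and test compound, 60 min at 37 °C in 20 µl reaction buffer. Stopped with SDS/bromophenol blue/glycerol plus 50 µg/mL proteinase K, 30 min at 37 °C. Separated on 1% agarose at room temperature, ethidium bromide stained (1 µg/mL, TAE), UV-visualized.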

[15] = system: yD12; experiment: Induction apoptosis in mouse yD12 cells assessed as ROS production at 10 uM/L using DCFH-DA by flow cytometry relative to control; assay type: functional, cell-based; how it was run: as §1
[16] = system: A-431; experiment: Cytotoxicity against human A431 cells after 72 hrs by trypan blue assay; assay type: functional, cell-based; conditions: A-431, 72 h; how it was run: as §3
[17] = system: HL-60; experiment: Cytotoxicity against human HL60 cells after 72 hrs by trypan blue assay; assay type: functional, cell-based; conditions: HL-60, 72 h; how it was run: as §3
[18] = organism: Bos taurus; experiment: Inhibition of calf thymus topoisomerase 1-mediated relaxation of supercoiled pBR322 at 100 uM after 60 mins using ethidium bromide staining by agarose gel electrophoresis
How it was run: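 Supercoiled pBR322 (0.25 µg) with 2 U calf thymus topoisomerase I and test compound, 60 min at 37 °C in 20 µl reaction buffer. Stopped with SDS/bromophenol blue/glycerol plus 50 µg/mL proteinase K, 30 min at 37 °C. Run on 1% agarose at room temperature, stained with ethidium bromide 1 µg/mL in TAE, imaged under UV.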

[19] = system: A2B1; experiment: Cytotoxicity against mouse A2B1 cells after 24 to 96 hrs by MTS assay; assay type: functional, cell-based; how it was run: as §2
[20] = organism: Mus musculus; experiment: Cytotoxicity against mouse betaD5 cells after 24 to 96 hrs by MTS assay; assay type: functional, cell-based; how it was run: as §2
[21] = system: B3; experiment: Induction apoptosis in mouse B3 cells assessed as ROS production at 10 uM/L using DCFH-DA by flow cytometry relative to control; assay type: functional, cell-based; how it was run: as §1
[22] = system: HUVEC; experiment: Antiangiogenic activity in HUVEC cocultured with human PaSMC assessed as morphological changes up to 200 nM after 72 hrs; assay type: functional, cell-based
How it was run: (§4)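 Primary HUVEC (passage 5, retrovirally labelled with RFP) and pulmonary artery vSMC (passage 5) co-seeded at 5×10^4 PaSMC plus 10×10^3 HUVEC per well in EGM-2, briefly spun at 200 g, attached 3 h. Compounds were then added at final 2–200 nM, two replicates per concentration. Networks formed over 72 h at 37 °C, 5% CO2, followed by automated imaging and image analysis of tube formation.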

[23] = system: HUVEC; experiment: Antiangiogenic activity in HUVEC cocultured with human PaSMC assessed as reduction of total tube length at 125 nM after 72 hrs; assay type: functional; parameters: scale not given: the % may be the effect or the level left; how it was run: as §4
[24] = system: Nucleic Acid; experiment: Binding affinity to salmon testes DNA by linear flow dichroism analysis; assay type: nucleic-acid assay; conditions: Salmonidae
How it was run: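 Salmon testes DNA (1.9 × 10^-3 M) in ETN buffer (10 mM Tris, 10 mM NaCl, 1 mM EDTA, pH 7). Linear dichroism spectra were recorded at 25 °C over a range of [drug]/[DNA] ratios on a spectropolarimeter converted for LD.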

[25] = system: B3; experiment: Cytotoxicity against mouse B3 cells after 24 to 96 hrs by MTS assay; assay type: functional, cell-based; how it was run: as §2
[26] = system: yA7; experiment: Induction apoptosis in mouse yA7 cells assessed as ROS production at 10 uM/L using DCFH-DA by flow cytometry relative to control; assay type: functional, cell-based; how it was run: as §1
[27] = system: yA3; experiment: Induction apoptosis in mouse yA3 cells assessed as ROS production at 10 uM/L using DCFH-DA by flow cytometry relative to control; assay type: functional, cell-based; how it was run: as §1
[28] = system: A2C12; experiment: Induction apoptosis in mouse A2C12 cells assessed as ROS production at 10 uM/L using DCFH-DA by flow cytometry relative to control; assay type: functional, cell-based; how it was run: as §1
[29] = Induction apoptosis in mouse Craf/Cmyc cells assessed as relative caspase activity at 10 uM/L after 2 hrs by rhodamine 110 fluorescence assay; assay type: functional
How it was run: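 Cells were pretreated with compound (10 µmol/L) for 2 h. The cell-permeable caspase substrate (Asp)2-rhodamine 110 (10 µmol/L) was then added for 2 h more. Caspase cleavage releases fluorescent rhodamine 110, and the read-out was mean fluorescence.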

| Activity [14] | Activity [18] | Activity [24] | Compound | Activity [1] | Activity [2] | IC50 [3] [nM] | Activity [4] | Activity [5] | Activity [6] | Activity [7] | Activity [8] | Activity [11] | Activity [12] | Activity [13] | IC50 [16] [nM] | IC50 [17] [nM] | Activity [19] | Activity [20] | Activity [21] | Activity [25] | other results |
| --- | --- | --- | --- | --- | --- | --- | --- | --- | --- | --- | --- | --- | --- | --- | --- | --- | --- | --- | --- | --- | --- |
| inactive | inactive | inactive | CC[C@@]1(OC(=O)NCCNC(=O)CCCSSCCCC(=O)NCCNC(=O)O[C@]2(CC)C(=O)OCc3c2cc2n(c3=O)Cc3cc4ccccc4nc3-2)C(=O)OCc2c1cc1n(c2=O)Cc2cc3ccccc3nc2-1 | Active | Active | 170 | Active | Active | Active | Active | Active | Active | Active | Active | 30 | 290 | Active | Active | Active | Active | Activity [9]: Active; Activity [10]: Active; Activity [15]: Active; Activity [22]: inactive; Activity [23]: 50%; Activity [26]: Active; Activity [27]: Active; Activity [28]: Active |
| inactive | inactive | inactive | CC[C@@]1(OC(=O)NCCNC(=O)CCCCCCCCC(=O)NCCNC(=O)O[C@]2(CC)C(=O)OCc3c2cc2n(c3=O)Cc3cc4ccccc4nc3-2)C(=O)OCc2c1cc1n(c2=O)Cc2cc3ccccc3nc2-1 | Active | Active | 300 | Active | Active | Active | Active | Active | Active | Active | Active | 80 | 420 | Active | Active | Active | Active | Activity [27]: Active; Activity [28]: Active; fold change (FC) [29]: 8 |
